In ChEMBL document CHEMBL3351702, “Design, synthesis and characterization of fluoro substituted novel pyrazolylpyrazolines scaffold and their pharmacological screening” (Eur J Med Chem, 2014):
≈ marks a conversion by molar mass, not a printed value.

Key:
[1] = system: Bacillus subtilis; experiment: Antimicrobial activity against Bacillus subtilis MTCC 441 assessed as absence of visible growth after 24 to 48 hrs by broth micro dilution method; assay type: functional
[2] = system: Aspergillus fumigatus; experiment: Antimicrobial activity against Aspergillus fumigatus MTCC 3008 assessed as absence of visible growth after 24 to 48 hrs by broth micro dilution method; assay type: functional
In short: (§1)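 Fungal broth microdilution following NCCLS, in Sabouraud dextrose broth, with compounds diluted from DMSO and inoculum adjusted to 10⁸ CFU/mL by turbidity. Growth read at 24 and 48 h. MIC is the highest dilution preventing turbidity after spot subculture. Griseofulvin and nystatin were the references.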

[3] = system: Candida albicans; experiment: Antimicrobial activity against Candida albicans MTCC 227 assessed as absence of visible growth after 24 to 48 hrs by broth micro dilution method; assay type: functional; in short: as §1
[4] = system: Salmonella typhi; experiment: Antimicrobial activity against Salmonella typhi MTCC 98 assessed as absence of visible growth after 24 to 48 hrs by broth micro dilution method; assay type: functional, Salmonella enterica subsp. enterica serovar Typhi; conditions: Salmonella enterica
[5] = system: Streptococcus pneumoniae; experiment: Antimicrobial activity against Streptococcus pneumoniae MTCC 1936 assessed as absence of visible growth after 24 to 48 hrs by broth micro dilution method; assay type: functional
[6] = system: Vibrio cholerae; experiment: Antimicrobial activity against Vibrio cholerae MTCC 3906 assessed as absence of visible growth after 24 to 48 hrs by broth micro dilution method; assay type: functional
[7] = system: Escherichia coli; experiment: Antimicrobial activity against Escherichia coli MTCC 443 assessed as absence of visible growth after 24 to 48 hrs by broth micro dilution method; assay type: functional
[8] = system: Clostridium tetani; experiment: Antimicrobial activity against Clostridium tetani MTCC 449 assessed as absence of visible growth after 24 to 48 hrs by broth micro dilution method; assay type: functional
[9] = system: Plasmodium falciparum; experiment: Antimalarial activity against chloroquine ane quinine-sensitive ring stage of Plasmodium falciparum assessed as inhibition of parasite growth after 48 hrs; assay type: functional, organism-based
In short: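 P. falciparum field strain from a Surat hospital, cultured by a modified Trager–Jensen method and synchronized with 5% D-sorbitol at ring stage. Rings at 1–2% parasitaemia and 2.5% haematocrit in hypoxanthine-free RPMI-1640 with 10% human plasma. Exposed to 7 concentrations, diluted from DMSO stocks, for one 48 h cycle at 37 °C. Growth inhibition % measured; IC50 by interpolation; duplicate runs, mean reported.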

[10] = system: Mycobacterium tuberculosis; experiment: Antituberculosis activity against Mycobacterium tuberculosis H37Rv assessed as inhibition of colony formation at 250 ug/ml after 4 weeks of incubation; assay type: functional; conditions: 672 h

Row | Compound | MIC [1] | MIC [2] | MIC [3] | MIC [4] | MIC [5] | MIC [6] | MIC [7] | MIC [8] | IC50 [9] | inhibition at 250 µg/mL [10]
1 | Cc1nn(-c2ccccc2)c(Oc2ccccc2F)c1C1CC(c2ccc(F)cc2)=NN1c1ccc(F)cc1 (stereo not drawn) | 500 µg/mL (≈ 953 µM) | 100 µg/mL (≈ 191 µM) | 1000 µg/mL (≈ 1910 µM) | 250 µg/mL (≈ 477 µM) | 250 µg/mL (≈ 477 µM) | 250 µg/mL (≈ 477 µM) | 200 µg/mL (≈ 381 µM) | 250 µg/mL (≈ 477 µM) | 0.025 µg/mL (≈ 0.0477 µM) | 10%
2 | NYSTATIN |  | 100 µg/mL | 100 µg/mL |  |  |  |  |  |  | 
3 | COc1ccc(N2N=C(c3ccc(F)cc3)CC2c2c(C)nn(-c3ccccc3)c2Oc2ccc(F)cc2)cc1 (stereo not drawn) | 62.5 µg/mL (≈ 116 µM) | 250 µg/mL (≈ 466 µM) | 500 µg/mL (≈ 932 µM) | 500 µg/mL (≈ 932 µM) | 125 µg/mL (≈ 233 µM) | 100 µg/mL (≈ 186 µM) | 500 µg/mL (≈ 932 µM) | 200 µg/mL (≈ 373 µM) | 0.25 µg/mL (≈ 0.466 µM) | 74%
4 | Cc1nn(-c2ccccc2)c(Oc2cccc(F)c2)c1C1CC(c2ccc(F)cc2)=NN1c1ccc(Br)cc1 (stereo not drawn) | 250 µg/mL (≈ 427 µM) | > 1000 µg/mL | 250 µg/mL (≈ 427 µM) | 200 µg/mL (≈ 342 µM) | 500 µg/mL (≈ 854 µM) | 125 µg/mL (≈ 214 µM) | 500 µg/mL (≈ 854 µM) | 250 µg/mL (≈ 427 µM) | 0.06 µg/mL (≈ 0.102 µM) | 56%
5 | C=C[C@H]1CN2CC[C@H]1C[C@H]2[C@H](O)c1ccnc2ccc(OC)cc12 [QUININE] |  |  |  |  |  |  |  |  | 0.268 µg/mL (≈ 0.826 µM) | 
6 | O=C(O)c1cn(C2CC2)c2cc(N3CCNCC3)c(F)cc2c1=O [CIPROFLOXACIN] |  |  |  | 25 µg/mL (≈ 75.4 µM) | 25 µg/mL (≈ 75.4 µM) | 25 µg/mL (≈ 75.4 µM) | 25 µg/mL (≈ 75.4 µM) |  |  | 
7 | Cc1nn(-c2ccccc2)c(Oc2ccccc2F)c1C1CC(c2ccc(F)cc2)=NN1c1ccc(Br)cc1 (stereo not drawn) | 200 µg/mL (≈ 342 µM) | 1000 µg/mL (≈ 1710 µM) | 250 µg/mL (≈ 427 µM) | 200 µg/mL (≈ 342 µM) | 250 µg/mL (≈ 427 µM) | 500 µg/mL (≈ 854 µM) | 100 µg/mL (≈ 171 µM) | 500 µg/mL (≈ 854 µM) | 0.088 µg/mL (≈ 0.15 µM) | 94%
8 | COc1ccc(N2N=C(c3ccc(F)cc3)CC2c2c(C)nn(-c3ccccc3)c2Oc2cccc(C(F)(F)F)c2)cc1 (stereo not drawn) | 100 µg/mL (≈ 170 µM) | 500 µg/mL (≈ 852 µM) | 250 µg/mL (≈ 426 µM) | 100 µg/mL (≈ 170 µM) | 200 µg/mL (≈ 341 µM) | 250 µg/mL (≈ 426 µM) | 100 µg/mL (≈ 170 µM) | 200 µg/mL (≈ 341 µM) | 0.3 µg/mL (≈ 0.511 µM) | 52%
9 | COc1ccc(N2N=C(c3ccc(F)cc3)CC2c2c(C)nn(-c3ccccc3)c2Oc2cccc(F)c2)cc1 (stereo not drawn) | 200 µg/mL (≈ 373 µM) | > 1000 µg/mL | 1000 µg/mL (≈ 1860 µM) | 500 µg/mL (≈ 932 µM) | 100 µg/mL (≈ 186 µM) | 200 µg/mL (≈ 373 µM) | 500 µg/mL (≈ 932 µM) | 200 µg/mL (≈ 373 µM) | 0.57 µg/mL (≈ 1.06 µM) | 56%
10 | CC1(C)S[C@@H]2[C@H](NC(=O)[C@H](N)c3ccccc3)C(=O)N2[C@H]1C(=O)O [AMPICILLIN] | 250 µg/mL (≈ 715 µM) |  |  | 100 µg/mL (≈ 286 µM) | 100 µg/mL (≈ 286 µM) | 100 µg/mL (≈ 286 µM) | 100 µg/mL (≈ 286 µM) | 250 µg/mL (≈ 715 µM) |  | 
11 | CO[C@H]1/C=C/O[C@@]2(C)Oc3c(C)c(O)c4c(O)c(c(/C=N/N5CCN(C)CC5)c(O)c4c3C2=O)NC(=O)/C(C)=C\C=C\[C@H](C)[C@H](O)[C@@H](C)[C@@H](O)[C@@H](C)[C@H](OC(C)=O)[C@@H]1C [RIFAMPIN] |  |  |  |  |  |  |  |  |  | 98%
12 | COC1=CC(=O)C[C@@H](C)[C@]12Oc1c(Cl)c(OC)cc(OC)c1C2=O [GRISEOFULVIN] |  | 100 µg/mL (≈ 283 µM) | 500 µg/mL (≈ 1420 µM) |  |  |  |  |  |  | 
13 | Cc1nn(-c2ccccc2)c(Oc2cccc(C(F)(F)F)c2)c1C1CC(c2ccc(F)cc2)=NN1c1ccc(Br)cc1 (stereo not drawn) | 250 µg/mL (≈ 393 µM) | 500 µg/mL (≈ 787 µM) | 1000 µg/mL (≈ 1570 µM) | 200 µg/mL (≈ 315 µM) | 500 µg/mL (≈ 787 µM) | 250 µg/mL (≈ 393 µM) | 250 µg/mL (≈ 393 µM) | 250 µg/mL (≈ 393 µM) | 1.46 µg/mL (≈ 2.3 µM) | 91%
14 | COc1ccc(N2N=C(c3ccc(F)cc3)CC2c2c(C)nn(-c3ccccc3)c2Oc2ccccc2F)cc1 (stereo not drawn) | 100 µg/mL (≈ 186 µM) | 250 µg/mL (≈ 466 µM) | 500 µg/mL (≈ 932 µM) | 500 µg/mL (≈ 932 µM) | 500 µg/mL (≈ 932 µM) | 500 µg/mL (≈ 932 µM) | 500 µg/mL (≈ 932 µM) | 500 µg/mL (≈ 932 µM) | 0.65 µg/mL (≈ 1.21 µM) | 22%
15 | Cc1nn(-c2ccccc2)c(Oc2ccc(F)cc2)c1C1CC(c2ccc(F)cc2)=NN1c1ccc(Br)cc1 (stereo not drawn) | 500 µg/mL (≈ 854 µM) | > 1000 µg/mL | 500 µg/mL (≈ 854 µM) | 200 µg/mL (≈ 342 µM) | 500 µg/mL (≈ 854 µM) | 500 µg/mL (≈ 854 µM) | 200 µg/mL (≈ 342 µM) | 125 µg/mL (≈ 214 µM) | 0.025 µg/mL (≈ 0.0427 µM) | 96%
16 | Cc1nn(-c2ccccc2)c(Oc2ccc(F)cc2)c1C1CC(c2ccc(F)cc2)=NN1c1ccc(F)cc1 (stereo not drawn) | 500 µg/mL (≈ 953 µM) | > 1000 µg/mL | 200 µg/mL (≈ 381 µM) | 250 µg/mL (≈ 477 µM) | 100 µg/mL (≈ 191 µM) | 200 µg/mL (≈ 381 µM) | 500 µg/mL (≈ 953 µM) | 250 µg/mL (≈ 477 µM) | 0.022 µg/mL (≈ 0.0419 µM) | 40%
17 | CCn1cc(C(=O)O)c(=O)c2cc(F)c(N3CCNCC3)cc21 [NORFLOXACIN] | 100 µg/mL (≈ 313 µM) |  |  | 10 µg/mL (≈ 31.3 µM) | 10 µg/mL (≈ 31.3 µM) | 10 µg/mL (≈ 31.3 µM) | 10 µg/mL (≈ 31.3 µM) | 50 µg/mL (≈ 157 µM) |  | 
18 | O=C(N[C@H](CO)[C@H](O)c1ccc([N+](=O)[O-])cc1)C(Cl)Cl [CHLORAMPHENICOL] | 50 µg/mL (≈ 155 µM) |  |  | 50 µg/mL (≈ 155 µM) | 50 µg/mL (≈ 155 µM) | 50 µg/mL (≈ 155 µM) | 50 µg/mL (≈ 155 µM) | 50 µg/mL (≈ 155 µM) |  | 
